Results reported in ChEMBL document CHEMBL1144150, “A new biflavonoid from Calophyllum panciflorum with antitumor-promoting activity” (J Nat Prod, 1999).

Columns and labels:
Assay type in all cases: cell-based
[1] = test system: Raji; assay: Antitumor-promoting activity assessed as TPA-induced EBV-early antigen activation in human Raji cells at 16 nmol after 48 hrs relative to TPA; conditions: human gammaherpesvirus 4
[2] = test system: Raji; assay: Antitumor-promoting activity assessed as TPA-induced EBV-early antigen activation in human Raji cells at 3.2 nmol after 48 hrs relative to TPA; conditions: human gammaherpesvirus 4
[3] = test system: Raji; assay: Antitumor-promoting activity assessed as TPA-induced EBV-early antigen activation in human Raji cells at 0.32 nmol after 48 hrs relative to TPA; conditions: human gammaherpesvirus 4
[4] = Cytotoxicity against human Raji cells assessed as cell viability at 32 nmol by trypan blue staining; conditions: read-out: Activity
[5] = Cytotoxicity against human Raji cells assessed as cell viability at 16 nmol by trypan blue staining; conditions: read-out: Activity
[6] = Cytotoxicity against human Raji cells assessed as cell viability at 3.2 nmol by trypan blue staining; conditions: read-out: Activity
[7] = Cytotoxicity against human Raji cells assessed as cell viability at 0.32 nmol by trypan blue staining; conditions: read-out: Activity
[8] = test system: Raji; assay: Antitumor-promoting activity assessed as TPA-induced EBV-early antigen activation in human Raji cells at 32 nmol after 48 hrs relative to TPA; conditions: human gammaherpesvirus 4
Method in brief: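 Raji cells (EBV genome-carrying lymphoblastoid, nonproducer) in RPMI 1640 with 10% FBS, 1×10⁶/mL, given 4 mM n-butyric acid plus 32 pmol TPA (20 ng/mL) and test compound; 37 °C, CO₂, 48 h. EA-positive cells scored by indirect immunofluorescence using NPC patient sera, ≥500 cells counted, three repeats. Expressed as % of butyric acid+TPA control (100%), mean ± S.D.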

Structure (SMILES): O=C1C[C@@H](c2ccc(O)c(O)c2)Oc2c1c(O)cc(O)c2[C@H]1C(=O)c2c(O)cc(O)cc2O[C@@H]1c1ccc(O)cc1
- Activity [1]: 42.5%
- Activity [2]: 71.3%
- Activity [3]: 90.6%
- viability at 32 nmol [4]: 70%
- viability at 16 nmol [5]: > 80%
- viability at 3.2 nmol [6]: > 80%
- viability at 0.32 nmol [7]: > 80%

Structure (SMILES): O=C1c2c(O)cc(O)cc2O[C@H](c2ccc(O)cc2)[C@H]1c1c(O)cc(O)c2c1O[C@H](c1ccc(O)cc1)[C@@H](O)C2=O
- Activity [8]: 25.3%
- Activity [1]: 61%
- Activity [2]: 88.2%
- Activity [3]: 95.7%
- viability at 32 nmol [4]: 70%
- viability at 16 nmol [5]: > 80%
- viability at 3.2 nmol [6]: > 80%
- viability at 0.32 nmol [7]: > 80%

Structure (SMILES): O=C1c2c(O)cc(O)cc2O[C@H](c2ccc(O)cc2)[C@H]1c1c(O)cc(O)c2c(=O)cc(-c3ccc(O)c(O)c3)oc12 [MORELLOFLAVONE]
- Activity [1]: 40.1%
- Activity [2]: 72.6%
- Activity [3]: 91.2%
- viability at 32 nmol [4]: 70%
- viability at 16 nmol [5]: > 80%
- viability at 3.2 nmol [6]: > 80%
- viability at 0.32 nmol [7]: > 80%

Structure (SMILES): O=C1c2c(O)cc(O)cc2O[C@H](c2ccc(O)cc2)[C@H]1c1c(O)cc(O)c2c1O[C@H](c1ccc(O)c(O)c1)[C@@H](O)C2=O
- Activity [8]: 28.7%
- Activity [1]: 63.9%
- Activity [2]: 90.3%
- Activity [3]: 100%
- viability at 32 nmol [4]: 70%
- viability at 16 nmol [5]: > 80%
- viability at 3.2 nmol [6]: > 80%
- viability at 0.32 nmol [7]: > 80%

Structure (SMILES): O=C1c2c(O)cc(O)cc2O[C@@H](c2ccc(O)cc2)[C@@H]1c1c(O)cc(O)c2c(=O)c(O)c(-c3ccc(O)cc3)oc12 [GARCINIANIN]
- Activity [1]: 31.4%
- Activity [2]: 69.2%
- Activity [3]: 89.4%
- viability at 32 nmol [4]: 70%
- viability at 16 nmol [5]: > 80%
- viability at 3.2 nmol [6]: > 80%
- viability at 0.32 nmol [7]: > 80%

Structure (SMILES): O=C1c2c(O)cc(O)cc2O[C@@H](c2ccc(O)cc2)[C@@H]1c1c(O)cc(O)c2c(=O)c(O)c(-c3ccc(O)c(O)c3)oc12 [PANCIBIFLAVONOL]
- Activity [8]: 22.1%
- Activity [1]: 50.2%
- Activity [2]: 75%
- Activity [3]: 94.4%
- viability at 32 nmol [4]: 70%
- viability at 16 nmol [5]: > 80%
- viability at 3.2 nmol [6]: > 80%
- viability at 0.32 nmol [7]: > 80%

Structure (SMILES): O=C1C[C@@H](c2ccc(O)cc2)Oc2c1c(O)cc(O)c2[C@H]1C(=O)c2c(O)cc(O)cc2O[C@@H]1c1ccc(O)cc1
- Activity [8]: 19.4%
- Activity [1]: 48.2%
- Activity [2]: 82.9%
- Activity [3]: 100%
- viability at 32 nmol [4]: 70%
- viability at 16 nmol [5]: > 80%
- viability at 3.2 nmol [6]: > 80%
- viability at 0.32 nmol [7]: > 80%
